Screening data as filed in PubChem.
Most compounds without a hit are left out; they make up all but 3.5% or so of the library.
MrgX1 allo act: allosterically activates human MrgX1 receptor signaling | MrgX1-HEK293, Fluo-4 calcium flux, FDSS; stronger effect = higher value | 0.63% of 310,000 active | B-score at 10 µM | Q96LB2;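 active = plate-corrected calcium response at least 3 library SD above typical, normal starting fluorescence, not activating the receptor alone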;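 also: compound read alongside a low EC10 to EC30 dose of BAM8-22 agonist; peak minus trough fluorescence over baseline measured at the second addition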
Target sequence (Q96LB2 whole entry, looked up): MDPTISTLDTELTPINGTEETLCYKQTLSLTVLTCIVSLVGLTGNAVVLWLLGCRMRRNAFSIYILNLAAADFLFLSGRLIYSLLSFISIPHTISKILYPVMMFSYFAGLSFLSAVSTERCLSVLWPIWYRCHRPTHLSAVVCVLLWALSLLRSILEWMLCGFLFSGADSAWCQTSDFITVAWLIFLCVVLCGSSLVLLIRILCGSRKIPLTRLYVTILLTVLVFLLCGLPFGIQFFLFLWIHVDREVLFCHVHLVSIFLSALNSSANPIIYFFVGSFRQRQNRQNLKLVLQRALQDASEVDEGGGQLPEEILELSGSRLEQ
RGS4 inh: inhibitors of human RGS4. HEK293 M3R/RGS4 inducible, Fluo-4 calcium flux; stronger effect = higher value; triggered by carbachol at its EC20. 0.45% of 310,000 active. P49798. B-score at 10 µM;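 active = B-score, a plate-corrected calcium signal, over three deviations above library mean, with baseline fluorescence within five deviations of library mean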;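 also: RGS4 expression induced by doxycycline in cells with stable M3 receptor; B-score is computed from the integrated fluorescence ratio over baseline after carbachol; higher B-score means a larger calcium signal and so more RGS4 inhibition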
Target sequence (P49798 whole entry, looked up): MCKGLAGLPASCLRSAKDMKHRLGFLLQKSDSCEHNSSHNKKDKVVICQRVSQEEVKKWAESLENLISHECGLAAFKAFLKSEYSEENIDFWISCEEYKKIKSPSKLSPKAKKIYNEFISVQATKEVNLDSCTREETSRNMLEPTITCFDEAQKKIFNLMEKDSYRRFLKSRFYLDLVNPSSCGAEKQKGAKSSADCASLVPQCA
MrgX1 agonist: agonists of human MrgX1 receptor; 0.44% of 310,000 active; Q96LB2; MrgX1-HEK293 cells, Fluo-4 calcium fluorescence, agonist mode; stronger effect = higher value; B-score at 10 µM;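 active = calcium response B-score plate-corrected fluorescence ratio at least 3 library SD, with starting fluorescence B-score inside 5 SD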
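Test system: HEK293 cells stably expressing human MrgX1 receptor; Input: fifteen thousand cells per well; Dosing: compound delivered in addition one of three; Schedule: overnight seeding, then 1 h dark dye loading; Technique: Fluo-4 NW calcium fluorescence; Measure: B-scored fluorescence response ratio; Controls: positive and negative controls per plate.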
RGS4 act: potentiators or activators of RGS4 | B-score at 10 µM | HEK293 M3R/inducible RGS4, carbachol calcium flux Fluo4; stronger effect = lower value | 0.92% of 310,000 active;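 active = B-score of the integrated calcium signal more than 4 SD below the library mean, with starting fluorescence not abnormally high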;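 also: negative B-score means reduced calcium response which marks RGS4 activation or potentiation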
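System – HEK293 FlpIn-TREx cells, stable M3R, doxycycline-inducible RGS4 · Reagent – ECmax carbachol challenge · Times – compound preincubation 20 min at room temperature before agonist · Technique – Fluo4 fluorescence kinetic imaging of calcium · Measure – B score of integrated Fluo4 ratio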
MrgX1 antagonist: blocks BAM8-22 activation of human MrgX1 receptor; MRGX1-HEK293 calcium flux, Fluo-4, BAM8-22 antagonism; stronger effect = lower value; B-score at 10 µM; 1.3% of 310,000 active; AID 588676;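 active = calcium-response B-score plate-corrected more than 3 library SD below zero, starting fluorescence within 5 deviations, no agonist response on first addition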;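 also: peak minus trough fluorescence over baseline after final BAM8-22 challenge near maximal dose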
MrgX1 antag conf: reconfirmed antagonist of human MrgX1 receptor signaling | shares compounds with MrgX1 antagonist | MrgX1-HEK293, BAM8-22 calcium flux, Fluo-4; stronger effect = lower value | remaining BAM8-22 calcium response % of control (stronger effect = lower value), % at 10 µM | 19% of 2,300 active | AID 602420;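 active = remaining agonist calcium response no higher than 100% minus 3 SD of agonist-only control wells, with starting fluorescence near control levels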;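 also: agonist BAM8-22 given at a near maximal EC90 to ECmax level; peak minus minimum fluorescence divided by baseline after agonist addition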
HEK293 Ca flux: activity in parental HEK293 cells lacking MrgX1; shares compounds with MrgX1 antagonist; Fluo-4 calcium fluorescence, FDSS; fluorescence ratio F(max-min)/F0 at 10 µM; 2% of 4,000 active;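 active = duplicate-averaged calcium fluorescence ratio at least three times the standard deviation of buffer wells, a nonspecific response in parental cells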
HEK293 Ca counter: counter-screen for MrgX1 allosteric activators: effect in parental HEK293 cells | shares compounds with MrgX1 antagonist | parental HEK293 calcium flux, Fluo-4 fluorescence ratio; stronger effect = higher value | fluorescence ratio F(max-min)/F0 at 10 µM | 0.4% of 4,000 active;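 active = calcium fluorescence ratio, averaged over duplicates, at least 3 SD of the buffer-well ratio, meaning a nonspecific response in receptor-free cells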;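 also: untransfected parental HEK293 lacking MrgX1 used as counterscreen for MrgX1 allosteric activators; fluorescence change taken during the second addition on a kinetic imager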
HEK293 Ca cntr2: MrgX1 activator counter-screen hit in parental HEK293 cells; AID 624115; fluorescence ratio F(max-min)/F0 at 10 µM; 8.7% of 4,000 active; Fluo-4 calcium fluorescence (FDSS); stronger effect = higher value; shares compounds with MrgX1 antagonist;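 active = calcium fluorescence ratio at least three times the spread of buffer wells, meaning a non-specific response in parental cells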
Large screens that a line does not name were inactive (follow-up assays come after a bar, where shown).

COc1ccc(C2=NOC(C(=O)NCCN3CCOCC3)C2)cc1 (stereo not drawn)	none
Cc1cc(=O)oc2c(C)c(OC(C)C(=O)NC(Cc3c[nH]c4ccc(O)cc34)C(=O)O)ccc12 (stereo not drawn)	MrgX1 antagonist -5.5 | MrgX1 antag conf inactive | HEK293 Ca flux inactive | HEK293 Ca counter inactive | HEK293 Ca cntr2 inactive
CC(C)c1ccc(C2CC(=O)c3cnc(NC(=O)c4ccco4)nc3C2)cc1 (stereo not drawn)	none
O=C(CCN1CCC(c2ccccc2)C1)c1ccccc1 (stereo not drawn)	MrgX1 antagonist -5.2 | MrgX1 antag conf inactive | HEK293 Ca flux inactive | HEK293 Ca counter inactive | HEK293 Ca cntr2 inactive
CCc1c(C)nc(SCC(=O)c2ccc(C)c(C)c2)[nH]c1=O	MrgX1 antagonist -7 | MrgX1 antag conf inactive | HEK293 Ca flux inactive | HEK293 Ca counter inactive | HEK293 Ca cntr2 inactive
COCCN1C(=O)C(=O)/C(=C(/O)c2ccc(C)cc2)C1c1ccccn1 (stereo not drawn)	MrgX1 antagonist -7.67 | MrgX1 antag conf inactive | HEK293 Ca flux inactive | HEK293 Ca counter inactive | HEK293 Ca cntr2 inactive
CC(C)OC(=O)c1ccc(COC(=O)c2cnccn2)cc1	MrgX1 antagonist -5.4 | MrgX1 antag conf inactive | HEK293 Ca flux inactive | HEK293 Ca counter inactive | HEK293 Ca cntr2 inactive
Cc1nn(Cc2ccc(F)cc2)c2sc(C(=O)Nc3nccs3)cc12	MrgX1 antagonist -4.7 | MrgX1 antag conf inactive | HEK293 Ca flux inactive | HEK293 Ca counter inactive | HEK293 Ca cntr2 inactive
Cc1nc(N2CCOCC2)c2c(C)c(C(=O)Nc3ccc(F)cc3Cl)sc2n1	none
COc1cccc(/C=N/n2c(N)c(S(=O)(=O)c3cccs3)c3nc4ccccc4nc32)c1OC	none
Brc1ccc(-c2nnc3ccc(Nc4ccccc4)nn23)cc1	none
COC(=O)C1CCN(C(=O)C(C)Oc2ccc(Cl)cc2Cl)CC1 (stereo not drawn)	MrgX1 antagonist -9.9 | MrgX1 antag conf inactive | HEK293 Ca flux inactive | HEK293 Ca counter inactive | HEK293 Ca cntr2 inactive
Cc1ccc2c(Cl)c(C(=O)NCC3CCCO3)sc2c1 (stereo not drawn)	MrgX1 antagonist -4.6 | MrgX1 antag conf inactive | HEK293 Ca flux inactive | HEK293 Ca counter inactive | HEK293 Ca cntr2 inactive
CCC1=NN2C(=N)/C(=C/c3cc(C)n(Cc4ccccc4)c3C)C(=O)N=C2S1	none
CN(C)S(=O)(=O)N(CC(=O)Nc1ccc(F)c(F)c1)c1ccccc1	MrgX1 antagonist -6.09 | MrgX1 antag conf inactive | HEK293 Ca flux inactive | HEK293 Ca counter inactive | HEK293 Ca cntr2 inactive
Cc1cc(S(=O)(=O)N2CCOCC2)ccc1OCC(=O)N1CCCC1	none
CC(C)c1ccc(NC(=O)C2CC(=O)N(C(C)C)C2)cc1 (stereo not drawn)	MrgX1 antagonist -9 | MrgX1 antag conf inactive | HEK293 Ca flux inactive | HEK293 Ca counter inactive | HEK293 Ca cntr2 inactive
CCOc1cc(/C=N/N=C(N)N)ccc1OCc1ccc(Cl)cc1	none
O=C(CNS(=O)(=O)c1cccc2nsnc12)NCc1ccc(Cl)cc1	MrgX1 antagonist -7.3 | MrgX1 antag conf 61% | HEK293 Ca flux inactive | HEK293 Ca counter inactive | HEK293 Ca cntr2 inactive
CCc1ccc(C2c3[nH]c4ccccc4c3CCN2C(=O)c2cc[n+]([O-])cc2)cc1 (stereo not drawn)	none
O=C(NCCc1ccc(F)cc1)C1CCCCC1	none
COC(=O)[C@@H](NC(=O)c1ccc2c(c1)S(=O)(=O)c1ccccc1C2=O)C(C)C	MrgX1 antagonist -4.7 | MrgX1 antag conf inactive | HEK293 Ca flux inactive | HEK293 Ca counter inactive | HEK293 Ca cntr2 inactive
